Assay results from PMC5818879 (International Journal of Nanomedicine, 2018).
Converted amounts (≈) assume the structure as drawn.

Columns and labels:
[1] = tested on: HepG2 cells; test: Sulforhodamine B; type: cell-based; conditions: Homo sapiens, HepG2, 48 h
[2] = In vivo oral pharmacokinetic study, plasma HPLC; set-up: species or system albino Wistar rats
Outline: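 Albino Wistar rats received free or PLGA-nanoparticle test compound orally at 100 mg/kg. […] was mixed 1:1 with ACN, vortexed, spun, dried at 40°C and reconstituted in ACN. Assay was RP-C18 HPLC (ACN:H2O 9:1, 1 mL/min, 40°C, 230 nm); calibrants 0.01–50.0 µg/mL.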

[3] = tested on: NDEA-induced HCC; test: NDEA-induced HCC model: body weight, liver weight, tumor incidence; type: in vivo, Wistar albino rats
Outline: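 NDEA-induced HCC in male Wistar albino rats (six weeks old, 80–120 g, n=8/group): 100 mg/kg i.p. weekly for 6 weeks. Then free or PLGA-nanoparticle test compound was given at 50 or 100 mg/kg orally, or 5-FU 10 mg/kg i.p., for 15 days; controls got 0.25% CMC 2 mL/kg. Body weight was taken on the first and last days as % gain. Livers were weighed; nodule number and % incidence were counted.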

[4] = tested on: NDEA-induced HCC; test: NDEA-induced HCC model: oxidative stress parameters in liver tissue; type: in vivo, Wistar albino rats
Outline: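 Rats were male Wistar albino (80–120 g, n=8/group) given NDEA 100 mg/kg i.p. weekly for 6 weeks. They then received free or PLGA-nanoparticle test compound at 50 or 100 mg/kg orally, or 5-FU 10 mg/kg i.p., for 15 days. Livers were excised, rinsed in ice-cold saline and stored at −80°C. CAT, SOD, GSH, protein carbonyl and TBARS were assayed in liver tissue.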

[5] = tested on: NDEA-induced HCC; test: NDEA-induced HCC model: catabolic by-products; type: in vivo, Wistar albino rats; conditions: NDEA rats; 50 and 100 mg/kg orally for 15 days
[6] = tested on: IL-2, IL-6, IL-10 and IL-1β; type: in vivo, Wistar albino rats; conditions: NDEA rats, ELISA; 50 and 100 mg/kg orally for 15 days
Outline: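 Male Wistar albino rats (six weeks old, 80–120 g, n=8/group) got NDEA 100 mg/kg i.p. weekly for 6 weeks. Free or PLGA-nanoparticle test compound followed at 50 or 100 mg/kg orally for 15 days (5-FU 10 mg/kg i.p.; vehicle 0.25% CMC). Excised livers were rinsed in ice-cold saline and kept at −80°C. Hepatic IL-2, IL-6, IL-10 and IL-1β were measured by kit ELISA; mean ± SD.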

[7] = tested on: caspase-3 and -8; test: NDEA-induced HCC model: ELISA of caspase-3 and -8 in liver; type: in vivo, Wistar albino rats; conditions: NDEA rats; 50 and 100 mg/kg orally for 15 days
[8] = tested on: caspase-3 and -8 genes; test: NDEA-induced HCC model: qRT-PCR of caspase-3 and -8 mRNA in liver tissue; type: in vivo, Wistar albino rats; conditions: NDEA rats, 50 and 100 mg/kg orally for 15 days
[9] = tested on: NDEA-induced HCC; test: NDEA-induced HCC model: histopathology; type: in vivo, Wistar albino rats; conditions: NDEA rats; 50 and 100 mg/kg orally for 15 days
[10] = albino Wistar, rat, po, 100 mg/kg
[11] = oral 100 mg/kg, albino Wistar rats
[12] = NDEA + 50 mg/kg orally for 15 days
[13] = NDEA + 100 mg/kg orally for 15 days
[14] = NDEA + 5-FU 10 mg/kg i.p. for 15 days

Q: What does the source list for C=C(C)[C@@H]1CC[C@]2(C(=O)O)CC[C@]3(C)[C@H](CC[C@@H]4[C@@]5(C)CC[C@H](O)C(C)(C)[C@@H]5CC[C@]43C)[C@@H]12 [B, Betulinic acid]?
A: GI50 [1]: 10 µg/mL (≈ 21.9 µM); AUC [2, 10]: 134 µg·h/mL; AUC(0-inf) [2, 10]: 134 ± 35.7 µg·h/mL; Cmax [2, 10]: 10300 ± 450 ng/mL; MRT [2, 10]: 12.9 ± 1.35 h; Tmax [2, 10]: 4 h; half-life [2, 10]: 10.7 h; AUMC [2, 11]: 1,724.12 µg·h^2/mL; CL [2, 11]: 0.007 h; Final day body weight [3, 12]: 132.00 ± 4.25 g; Liver weight [3, 12]: 12.78 ± 0.73 g; Tumor incidence no [3, 12]: 19.00±0.97; Weight variation [3, 12]: 11.00 ± 1.82 g; Final day body weight [3, 13]: 130.00 ± 2.12 g; Liver weight [3, 13]: 12.03 ± 1.25 g; Tumor incidence no [3, 13]: 14.00±1.01; Weight variation [3, 13]: 12.00 ± 2.93 g; CAT [4, 12]: 5.75±0.27 nM of H2O2/min/µg of protein; GSH [4, 12]: 3.25±0.65 mM/mg of protein; ProC [4, 12]: 0.91±0.02 µM/µg of protein; SOD [4, 12]: 0.19±0.07 U/µg of protein; TBARS [4, 12]: 0.13±0.05 nM of MDA/mg of protein; CAT [4, 13]: 6.81±0.73 nM of H2O2/min/µg of protein; GSH [4, 13]: 3.50±0.32 mM/mg of protein; ProC [4, 13]: 0.76±0.02 µM/µg of protein; SOD [4, 13]: 0.21±0.05 U/µg of protein; TBARS [4, 13]: 0.11±0.04 nM of MDA/mg of protein; Catabolic pigments bilirubin and biliverdin in liver tissue (in words) [5]: significant (p<0.001) normalization; Inflammatory cytokines IL-2, IL-6, IL-10, IL-1β (in words) [6]: decreased to a certain extent; Caspase-3 and -8 levels in liver, ELISA (in words) [7]: ability to elevate the reduced levels of caspase-3 and -8; Caspase-3 and -8 gene expression, qRT-PCR (in words) [8]: significantly elevated (p<0.001) the reduced levels of caspase-3 and -8; Histological changes in liver tissue, H&E (in words) [9]: marked improvement in gross microscopic appearance of hepatic tissue

Q: What does the source list for O=c1[nH]cc(F)c(=O)[nH]1 [Batch 5-FU, 5-fluorouracil, reference compound]?
A: Final day body weight [3, 14]: 125.00 ± 3.15 g; Liver weight [3, 14]: 10.43 ± 1.71 g; Tumor incidence no [3, 14]: 6.00±0.83; Weight variation [3, 14]: 10.00 ± 1.26 g; CAT [4, 14]: 8.41±0.68 nM of H2O2/min/µg of protein; GSH [4, 14]: 5.04±0.61 mM/mg of protein; ProC [4, 14]: 0.69±0.03 µM/µg of protein; SOD [4, 14]: 0.24±0.09 U/µg of protein; TBARS [4, 14]: 0.09±0.01 nM of MDA/mg of protein
